Hits are enriched below; roughly 2.6% of the tested compounds scored in any of these assays.
SENP8 block-1 = blocks human SENP8 cleavage of Nedd8 substrate. AID 602440. inhibition, % at 20 µM. recombinant SENP8, Nedd8 substrate fluorescence. 360,000 compounds, 0.64% hits. Q96LD8; in the data active means inhibition mostly above about 40%, no sharp cut-off; inactive means mostly below about 27%
Platelet DG rel = platelet dense granule release activity. 300,000 compounds, 0.22% hits. inhibition, %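 (compounds screened at 7.5 µM in platelet-rich plasma)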. human platelet-rich plasma, SFLLRN dense granule ATP release, luminescence. AID 1663;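 active means mean replicate score, as percent of positive control, at or above 50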
SENP1 FRET inh = blocks the human SENP1 SUMO protease catalytic domain | 360,000 compounds, 0.21% hits | Q9P0U3 | recombinant SENP1 catalytic domain, CyPet-SUMO1-YPet FRET cleavage | inhibition, % at 10 µM;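 active means inhibition at least 30% at 10 µM, raw YFP signal under a set limit, fluorescence ratio 0.5 to 1.5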;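 further: 0% = enzyme with DMSO and 100% = no enzyme wells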
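Material: hSENP1 catalytic domain, recombinant; medium: Tris pH 8 with BME, BSA, NP40 and catalase; compound: single concentration of 10 µM compound, 0.5% DMSO final; technique: FRET read of cyan and yellow fluorescence; timing: 50 min enzyme reaction, room temperature, light-protected; reagent: SFCypet-SUMO1-SFYpet substrate at 25 nM; control set: no-enzyme low, enzyme-DMSO high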
SENP7 inh = inhibitors of human SENP7 protease; recombinant SENP7, Z-RLRGG-aminoluciferin luminescence, 40 min; inhibition, % at 5 µM; 330,000 compounds, 1.5% hits;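 active means inhibition above about 50% at the single test dose, limit read from the data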;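 further: plate controls were DMSO with enzyme for no effect and no enzyme buffer wells for full effect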
SENP8 block-2 = SENP8 protease inhibition | Q96LD8 | 330,000 compounds, 1.2% hits | inhibition, % at 10 µM | purified SENP8, Z-RLRGG-aminoluciferin cleavage, luminescence; in the data active means inhibition above about 50%
SENP6 inh = inhibitors of human SENP6 protease. Q9GZR1. Recombinant SENP6 catalytic domain, aminoluciferin luminescence. 330,000 compounds, 1.8% hits. inhibition, % at 10 µM;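 active means inhibition above about 50% at the single tested dose, limit read from the data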;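 further: plate controls were DMSO wells with enzyme for no effect and DMSO wells lacking enzyme for full effect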
Target sequence (Q9GZR1 628-1112 limits assumed): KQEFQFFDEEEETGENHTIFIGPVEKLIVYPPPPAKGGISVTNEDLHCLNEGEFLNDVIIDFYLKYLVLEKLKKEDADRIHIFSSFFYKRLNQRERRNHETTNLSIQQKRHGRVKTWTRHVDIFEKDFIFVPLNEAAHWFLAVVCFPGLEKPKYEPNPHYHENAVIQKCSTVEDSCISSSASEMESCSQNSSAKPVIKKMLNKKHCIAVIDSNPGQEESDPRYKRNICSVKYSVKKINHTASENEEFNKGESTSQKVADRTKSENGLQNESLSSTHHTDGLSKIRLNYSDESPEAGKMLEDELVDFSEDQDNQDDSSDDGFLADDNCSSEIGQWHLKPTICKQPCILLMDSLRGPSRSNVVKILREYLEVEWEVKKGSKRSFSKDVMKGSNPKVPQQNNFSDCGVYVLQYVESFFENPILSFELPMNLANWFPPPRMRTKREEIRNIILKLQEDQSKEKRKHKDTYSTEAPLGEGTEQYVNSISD
* marks the source's active call; other numbers are inactive results; ? = inconclusive; . = no result given.

SMILES	SENP8 block-1	Platelet DG rel	SENP1 FRET inh	SENP7 inh	SENP8 block-2	SENP6 inh
Cc1ccc(C(=O)NCCNC(=O)COc2ccc(Cl)cc2)cn1	5.5	16.8	0.7	3.9	2.5	-9.8
O=[N+]([O-])c1cc(-c2cnc3ccccc3n2)ccc1Oc1ccc(Cl)cc1	7.8	12.5	1.7	4.2	7.3	3.5
O=C1c2ccccc2C(=O)c2c(Nc3ccc(CCO)cc3)ccc(O)c21	24.2	4.1	3.0	-1.3	7.6	-2.1
Cc1cc(-c2nnc(CCC(=O)NC(C)c3cccc4ccccc34)o2)no1 (stereo not drawn)	11.0	50.3*	0.1	-4.0	3.2	-19.9
COc1ccc2cc1Oc1ccc(cc1)CC1c3c(cc(OC)c4c3Oc3cc5c(cc3O4)CCNC5C2)CCN1C (stereo not drawn)	44.6*	-0.3	1.1	-12.0	-4.9	-12.6
COc1cc(C(=O)C(=O)c2ccc(OC)c(OC)c2)ccc1O	20.2	.	2.3	.	.	.
CSc1ccc(NC(=O)Nc2ccccc2C(N)=O)cc1	-72.5	28.0	2.5	95.4*	91.6*	97.0*
COc1cccc2cc(-c3ccnc(N)n3)oc12	-435.8	2.2	-0.7	53.3*	21.1	14.8
CC(C)C[C@H](N)C(=O)N1CCC(C(=O)N[C@H](C(=O)NCc2ccc(F)cc2)C(C)C)CC1	8.2	2.2	1.1	-7.9	-5.3	-17.4
Cc1ccccc1NC(=O)CC1SC(=O)N(c2ccccc2)C1=O (stereo not drawn)	54.7*	0.6	7.8	8.1	-7.7	-1.5
Cc1cnc2c(N)cc(C)c(C)c2c1	-9.0	.	-9.3	.	.	.
Oc1c(C=Nc2ccc(Cl)cn2)sc2ccccc12	-109.5	34.8	-71.4	56.9*	28.5	66.3*
O=C(CCN1C(=O)/C(=C/c2ccc3c(c2)OCO3)SC1=S)Nc1cccc(C(=O)O)c1	29.3	-10.2	-39.0	-16.3	-0.3	8.6
COc1ccc(C(=O)Nc2ccccc2C(=O)N/N=C/c2ccncc2)cc1OC	-59.2	63.9*	1.4	-5.5	-11.9	-3.9
O=C1C(=O)c2ccc(-c3ccccc3)cc2-c2ccccc21	99.6*	-1.8	0.2	90.5*	58.0*	89.2*
CC1(C)Cc2c(cnn2-c2ccccc2)C(NC(=O)CCN2CCCCO2)C1 (stereo not drawn)	5.9	0.4	1.6	3.6	-6.8	0.6
CC(=O)c1sc(NC(=O)c2ccc(C)c(C)c2)nc1C	-10.6	2.1	-0.5	33.2	-11.1	-14.1
O=C(Cc1ccc(NC(=O)C2CCN(C(=O)C3CC3)CC2)cc1)Nc1cccc(C(=O)N2CCCCC2)c1	-9.3	.	2.7	.	.	.
O=[N+]([O-])c1ccc(O)c(/C=N/n2cnc3ccccc32)c1	12.6	-8.1	-68.9	29.9	56.0*	75.9*
O=c1c2c(nc3c(-c4ccc(Cl)cc4)c[nH]n13)CCCC2	-478.8	3.2	-2.7	-2.5	-3.3	-13.9
Cn1c(=O)n(C)c2cc(S(=O)(=O)NCc3ccccc3)ccc21	11.5	51.7*	1.0	4.1	4.6	4.0
O=C(O)c1ccccc1/C=N/NC(=O)C1CCCCC1	6.3	0.7	3.2	-1.2	0.1	10.6
Cc1ccc2nsnc2c1S(=O)(=O)Nc1ccccc1C(=O)O	4.5	3.9	0.0	1.1	3.7	-13.7
COc1ccccc1NC(=O)NC1(C(=O)N2CCCCCC2)CCCCC1	19.8	52.6*	-2.6	-4.9	-8.6	-12.0
O=C(COC(=O)c1cccc(F)c1)Nc1cccc(S(=O)(=O)N2CCCCC2)c1	9.0	.	1.7	.	.	.
SMILES	SENP8 block-1	Platelet DG rel	SENP1 FRET inh	SENP7 inh	SENP8 block-2	SENP6 inh
O=c1c(O)cccc2cc(O)c(O)c(O)c12	60.2*	1.9	4.1	-2.9	5.8	-52.1
O=C(Cc1csc(N2CCOCC2)n1)N/N=C/c1ccc(O)c(O)c1O	59.4*	2.5	-1.0	.	.	.
O=C(N/N=C/c1ccc[nH]1)c1ccccc1OCc1ccc(F)cc1	-272.2	8.3	-12.4	-1.7	8.9	4.0
COc1ccc(-c2ccc3c(c2)S(=O)(=O)c2cccc(C(=O)N4CCN(c5c(Cl)cncc5Cl)CC4)c2C3=O)cc1OC	-10.9	.	51.0*	-0.7	5.3	-4.9
CCOc1ccc(S(=O)(=O)N2CCCCC2)cc1NC(=O)CN1C(=O)NC(C)(c2ccc(C)cc2)C1=O (stereo not drawn)	-33.8	3.1	-45.7	-1.1	13.5	-2.9
Cc1ccc(Nc2ccc([N+](=O)[O-])ccc2=O)cc1	42.8*	9.6	-0.3	7.0	5.6	21.2
CC(=O)Nc1ccc(CN(C)c2c(C)nc3ccc(C(=O)N4CCN(C(C)=O)CC4)cn23)cc1	5.6	.	-0.8	.	.	.
COc1ccccc1-c1noc(-c2ccccc2)n1	16.6	12.5	3.2	93.0*	86.6*	91.6*
Cc1ccc(NN2C(=O)C=C(c3ccc(Cl)cc3)C2=O)cc1	15.4	56.9*	0.9	-0.9	0.3	-17.0
CCCCCn1c2c(c(=N)c3ccccc31)CCC2	-49.7	69.9*	0.2	-1.3	-9.3	-0.1
Cc1ccc(C(=O)OCC(=O)Nc2ccc3c(c2)OCO3)o1	14.7	-0.5	0.2	-5.3	-6.7	3.6
COc1ccc(CCN2CC(C(=O)NCCc3ccccc3C(F)(F)F)CCC2=O)cc1 (stereo not drawn)	11.0	?	1.9	4.4	-0.3	13.7
O=C(O)c1cc(NN=Nc2ccc(Br)cc2)cc([N+](=O)[O-])c1	28.5	18.3	-1.2	14.7	11.3	52.3*
CCOC(=O)C1CCN(C=Nc2cc(C)on2)CC1	13.7	56.7*	0.1	-7.8	-8.8	-8.5
Nc1ccc2c(c1)C(=O)c1ccccc1-2	9.7	4.2	1.2	-4.6	-11.3	-5.7
CN(C)c1cccc2c1c(NC(=O)Nc1ccccc1)nn2C	-92.7	-3.5	-1.5	12.0	7.2	24.1
CN(C)c1ccc2nc3ccc(=[N+](C)C)cc-3sc2c1	65.6*	11.9	4.5	16.2	34.4	32.2
Oc1c(CN2CCCCC2)cc(Br)c2cccnc12	53.1*	-3.3	-9.5	12.7	15.1	19.2
Cc1[nH]n(-c2ccccc2)c(=O)c1C(c1cccc([N+](=O)[O-])c1)c1c(C)[nH]n(-c2ccccc2)c1=O	49.2*	12.0	0.9	15.1	-12.7	10.6
COc1ccc(-c2cc3nc(C)cc(N)n3n2)cc1	-178.8	94.0*	0.1	97.0*	95.3*	95.7*
O=[N+]([O-])c1cc(CN2CCN(c3ccccc3)CC2)c(O)c2ncccc12	48.0*	0.6	-3.5	9.4	2.4	19.3
Cc1cccc(NC(=O)COc2ccc3oc4c(c3c2)CCCC4)n1	-15.0	8.0	1.7	3.7	-0.8	-4.0
COc1ccc(CCC(=O)Nc2nc(C)c(C(=O)N(C)C)s2)cc1	-9.0	-2.2	-2.1	1.2	-2.2	-15.6

Screening results deposited in PubChem by several laboratories.
